In ChEMBL document CHEMBL4257478, “Design, synthesis and evaluation of (R)-3-(7-(methyl(7H-pyrrolo[2,3-d]pyrimidin-4-yl)amino)-5-azaspiro[2.4]heptan-5-yl)-3-oxopropanenitrile as a JAK1-selective inhibitor” (Medchemcomm, 2018):
Each block holds one compound with its values, some of them ahead of it. Calls of active or inactive are those of the source. No cut-off for these calls is given here.

What was measured:
[1] = Oral bioavailability in Sprague-Dawley rat at 10 mg/kg after 0.25 to 24 hrs by LC-MS/MS method; type: ADME, organism-based; conditions: in vivo
In short: (§1)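 Male Sprague Dawley rats, 7–8 weeks old, n=4, fasted 16 h. Free base given at 10 mg/kg po as a corn oil suspension (5 mL/kg); a 5 mg/kg iv arm used 10% ethanol/90% PEG400. Plasma sampled 0.25–24 h, acetonitrile-precipitated with internal standard, and measured by LC-MS/MS. Parameters derived by non-compartmental analysis.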

[2] = Half life in Sprague-Dawley rat at 5 mg/kg, iv after 0.08 to 24 hrs by LC-MS/MS method; type: ADME, organism-based; conditions: in vivo
In short: (§2)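 Male Sprague Dawley rats, 7-8 weeks old, n=4 per group. IV dose 5 mg/kg free base in 10% ethanol/90% PEG400; oral dose 10 mg/kg as corn oil suspension after 16 h fast. Blood taken 0.08-24 h (IV) or 0.25-24 h (PO). Plasma diluted in acetonitrile with internal standard, analysed by LC-MS/MS, parameters by non-compartmental analysis.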

[3] = Tmax in Sprague-Dawley rat at 10 mg/kg, po after 0.25 to 24 hrs by LC-MS/MS method; type: ADME, organism-based; conditions: in vivo; in short: as §1
Rattus norvegicus [4] = assay: AUC (0 to t) in Sprague-Dawley rat at 10 mg/kg, po after 0.25 to 24 hrs by LC-MS/MS method; type: ADME, organism-based; parameters: time lower 0.25 hr, dose 10 mg/kg, time upper 24 hr, route oral; conditions: in vivo; in short: as §2
[5] = Cmax in Sprague-Dawley rat at 10 mg/kg, po after 0.25 to 24 hrs by LC-MS/MS method; type: ADME, organism-based; parameters: dose 10 mg/kg, route oral; conditions: in vivo; in short: as §2
Rattus norvegicus [6] = assay: AUC (0 to infinity) in Sprague-Dawley rat at 5 mg/kg, iv after 0.08 to 24 hrs by LC-MS/MS method; type: ADME, organism-based; parameters: dose 5 mg/kg, time infinity, route intravenous; conditions: in vivo; in short: as §2
Rattus norvegicus [7] = assay: AUC (0 to infinity) in Sprague-Dawley rat at 10 mg/kg, po after 0.25 to 24 hrs by LC-MS/MS method; type: ADME, organism-based; parameters: dose 10 mg/kg, route oral, time infinity; conditions: in vivo; in short: as §2
[8] = MRT in Sprague-Dawley rat at 10 mg/kg, po after 0.25 to 24 hrs by LC-MS/MS method; type: ADME, organism-based; conditions: in vivo; in short: as §2
Rattus norvegicus [9] = assay: AUC (0 to t) in Sprague-Dawley rat at 5 mg/kg, iv after 0.08 to 24 hrs by LC-MS/MS method; type: ADME, organism-based; parameters: time upper 24 hr, time lower 0.08 hr, dose 5 mg/kg, route intravenous; conditions: in vivo; in short: as §2
[10] = MRT in Sprague-Dawley rat at 5 mg/kg, iv after 0.08 to 24 hrs by LC-MS/MS method; type: ADME, organism-based; conditions: in vivo; in short: as §2
[11] = Half life in Sprague-Dawley rat at 10 mg/kg, po after 0.25 to 24 hrs by LC-MS/MS method; type: ADME, organism-based; conditions: in vivo; in short: as §2
[12] = target: T1, Tyrosine-protein kinase JAK1 (Homo sapiens, UniProt P23458); assay: Inhibition of human JAK1 at 1 uM using GEEPLYWSFPAKKK as substrate after 40 mins in presence of [gamma-33P-ATP] by scintillation counting method relative to control
[13] = target: Tyrosine-protein kinase JAK2 (Homo sapiens, UniProt O60674); assay: Inhibition of human JAK2 at 1 uM using KTFCGTPEYLAPEVRREPRILSEEEQEMFRDFDYIADWC as substrate after 40 mins in presence of [gamma-33P-ATP] by scintillation counting method relative to control
[14] = target: T2, Tyrosine-protein kinase JAK3 (Homo sapiens) (UniProt P52333); conditions: 10 uM
T2 sequence (whole entry): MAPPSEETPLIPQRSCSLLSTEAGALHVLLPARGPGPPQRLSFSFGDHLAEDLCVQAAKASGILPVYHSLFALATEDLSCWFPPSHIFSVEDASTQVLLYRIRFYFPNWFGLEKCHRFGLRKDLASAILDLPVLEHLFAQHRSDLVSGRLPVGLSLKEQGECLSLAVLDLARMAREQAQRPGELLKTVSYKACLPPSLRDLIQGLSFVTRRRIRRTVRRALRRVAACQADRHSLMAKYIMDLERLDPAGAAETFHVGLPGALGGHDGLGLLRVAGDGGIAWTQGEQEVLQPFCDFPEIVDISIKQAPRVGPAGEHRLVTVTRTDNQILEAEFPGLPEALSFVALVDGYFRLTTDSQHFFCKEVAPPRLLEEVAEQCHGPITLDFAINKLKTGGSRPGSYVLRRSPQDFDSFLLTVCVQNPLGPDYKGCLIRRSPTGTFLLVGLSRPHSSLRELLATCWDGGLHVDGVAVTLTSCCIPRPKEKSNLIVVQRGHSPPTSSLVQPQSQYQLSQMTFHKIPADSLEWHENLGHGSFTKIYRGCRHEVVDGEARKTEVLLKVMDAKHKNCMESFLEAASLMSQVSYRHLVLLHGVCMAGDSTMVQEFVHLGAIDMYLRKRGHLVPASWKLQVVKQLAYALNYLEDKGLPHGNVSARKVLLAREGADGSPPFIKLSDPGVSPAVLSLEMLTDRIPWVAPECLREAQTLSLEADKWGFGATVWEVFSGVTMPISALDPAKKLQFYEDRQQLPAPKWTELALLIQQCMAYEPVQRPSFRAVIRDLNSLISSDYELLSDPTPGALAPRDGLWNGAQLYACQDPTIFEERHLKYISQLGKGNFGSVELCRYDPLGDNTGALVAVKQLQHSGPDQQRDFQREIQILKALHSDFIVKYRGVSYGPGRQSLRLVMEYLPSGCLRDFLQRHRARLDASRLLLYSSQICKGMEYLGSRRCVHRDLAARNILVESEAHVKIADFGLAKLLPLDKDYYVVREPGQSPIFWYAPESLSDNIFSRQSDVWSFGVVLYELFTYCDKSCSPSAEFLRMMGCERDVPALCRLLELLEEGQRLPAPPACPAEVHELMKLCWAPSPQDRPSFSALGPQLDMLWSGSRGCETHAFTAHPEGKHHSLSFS

Homo sapiens = species: Homo sapiens; assay: Selectivity index, ratio of IC50 for human JAK2 to IC50 for human JAK1
In short: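 Kinase activity assays run as a commercial service at Km ATP; IC50 values fitted from concentration-response data; ratio of JAK2 to JAK1 IC50.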

Mus musculus [15] = assay: Antiarthritic activity in collagen-induced DBA1/J mouse arthritis model assessed as decrease in infiltration of inflammatory cells in right hind ankle joints administered as po qd measured on day 19 by hematoxylin-eosin staining-based assay; type: functional, organism-based
In short: (§3)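 Male DBA1/J mice, 6 weeks old, immunized s.c. at the tail base with type II collagen (2 mg/mL) in complete Freund's adjuvant (1:1, 0.1 mL), then boosted at day 21 with collagen in incomplete Freund's adjuvant. Clinical scores taken twice weekly for 18 days; serum IL-6 and TNF-α measured after autopsy; right hind ankle assessed by histopathology and by micro-CT for bone surface/volume.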

Mus musculus [16] = assay: Antiarthritic activity in collagen-induced DBA1/J mouse arthritis model assessed as decrease in right hind ankle joint thickness administered as po qd measured on day 19 by hematoxylin-eosin staining-based assay; type: functional, organism-based; in short: as §3
Rattus norvegicus [17] = assay: Antiarthritic activity in adjuvant-induced SPF LEW/SsNSlc rat arthritis model assessed as decrease in clinical arthritis score at 5 to 20 mg/kg, po qd measured on day 14; type: functional, organism-based
In short: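 Lewis rats were 10 weeks old after 2 weeks acclimation. Immunized s.c. at the tail base with 0.1 mL complete Freund's adjuvant containing 10 mg/mL heat-killed mycobacterium. From day 12 post-immunization (day 1), n=10 per group, oral dosing once daily for 14 days, vehicle corn oil. Clinical score and hind paw measured twice weekly.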

Mus musculus [18] = assay: Antiarthritic activity in collagen-induced DBA1/J mouse arthritis model assessed as decrease in articular surface cartilage thickness in right hind ankle joints administered as po qd measured on day 19 by hematoxylin-eosin staining-based assay; type: functional, organism-based; in short: as §3
[19] = target: Non-receptor tyrosine-protein kinase TYK2 (Homo sapiens) (UniProt P29597); conditions: 10 uM
[20] = target: T1, Tyrosine-protein kinase JAK1; conditions: 10 uM
Mus musculus [21] = assay: Antiarthritic activity in collagen-induced DBA1/J mouse arthritis model assessed as decrease in serum IL-6 levels administered as po qd measured on day 19 by ELISA; type: functional, organism-based; in short: as §3
Mus musculus [22] = assay: Antiarthritic activity in collagen-induced DBA1/J mouse arthritis model assessed as decrease in ratio of bone surface to bone volume of right hind ankle joint administered as po qd measured on day 19 by micro-CT analysis; type: functional, organism-based; in short: as §3
Mus musculus [23] = assay: Antiarthritic activity in collagen-induced DBA1/J mouse arthritis model assessed as decrease in paw volume administered as po qd measured on day 1 and 15 by plethysmometer
Mus musculus [24] = assay: Antiarthritic activity in collagen-induced DBA1/J mouse arthritis model assessed as decrease in clinical arthritis score administered as po qd measured twice weekly for 18 days; type: functional, organism-based; in short: as §3

T1 sequence (P23458 whole entry): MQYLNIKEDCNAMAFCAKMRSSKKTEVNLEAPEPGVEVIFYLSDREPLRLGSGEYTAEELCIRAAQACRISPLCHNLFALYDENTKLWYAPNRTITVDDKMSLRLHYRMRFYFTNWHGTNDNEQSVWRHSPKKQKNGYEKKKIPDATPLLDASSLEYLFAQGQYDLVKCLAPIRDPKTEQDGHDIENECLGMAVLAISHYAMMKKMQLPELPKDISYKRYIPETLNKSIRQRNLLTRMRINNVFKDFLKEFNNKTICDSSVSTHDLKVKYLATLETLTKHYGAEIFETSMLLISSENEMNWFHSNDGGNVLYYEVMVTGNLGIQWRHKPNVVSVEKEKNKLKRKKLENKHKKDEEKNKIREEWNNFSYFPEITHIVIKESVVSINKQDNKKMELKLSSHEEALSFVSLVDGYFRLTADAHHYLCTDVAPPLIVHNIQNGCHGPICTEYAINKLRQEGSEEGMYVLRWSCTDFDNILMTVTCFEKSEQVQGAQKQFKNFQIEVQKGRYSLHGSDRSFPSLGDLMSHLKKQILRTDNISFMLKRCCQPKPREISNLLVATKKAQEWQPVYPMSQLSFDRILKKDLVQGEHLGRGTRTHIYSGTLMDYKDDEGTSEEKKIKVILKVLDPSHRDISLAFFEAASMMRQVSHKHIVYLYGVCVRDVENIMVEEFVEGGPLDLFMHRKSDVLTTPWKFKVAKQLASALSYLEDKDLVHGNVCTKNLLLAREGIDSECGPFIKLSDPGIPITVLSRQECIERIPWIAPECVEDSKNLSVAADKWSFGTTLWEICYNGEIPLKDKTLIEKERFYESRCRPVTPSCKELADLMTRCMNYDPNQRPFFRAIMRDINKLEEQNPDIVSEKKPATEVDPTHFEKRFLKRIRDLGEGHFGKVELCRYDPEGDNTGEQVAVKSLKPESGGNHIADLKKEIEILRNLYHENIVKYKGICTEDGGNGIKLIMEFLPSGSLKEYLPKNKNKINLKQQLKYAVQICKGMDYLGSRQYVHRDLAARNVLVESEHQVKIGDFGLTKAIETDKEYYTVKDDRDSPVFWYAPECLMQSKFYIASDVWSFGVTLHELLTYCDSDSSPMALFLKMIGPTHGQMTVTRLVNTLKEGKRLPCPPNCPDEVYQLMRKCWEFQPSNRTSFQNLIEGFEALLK
Chain of Tyrosine-protein kinase JAK2 (O60674 whole entry): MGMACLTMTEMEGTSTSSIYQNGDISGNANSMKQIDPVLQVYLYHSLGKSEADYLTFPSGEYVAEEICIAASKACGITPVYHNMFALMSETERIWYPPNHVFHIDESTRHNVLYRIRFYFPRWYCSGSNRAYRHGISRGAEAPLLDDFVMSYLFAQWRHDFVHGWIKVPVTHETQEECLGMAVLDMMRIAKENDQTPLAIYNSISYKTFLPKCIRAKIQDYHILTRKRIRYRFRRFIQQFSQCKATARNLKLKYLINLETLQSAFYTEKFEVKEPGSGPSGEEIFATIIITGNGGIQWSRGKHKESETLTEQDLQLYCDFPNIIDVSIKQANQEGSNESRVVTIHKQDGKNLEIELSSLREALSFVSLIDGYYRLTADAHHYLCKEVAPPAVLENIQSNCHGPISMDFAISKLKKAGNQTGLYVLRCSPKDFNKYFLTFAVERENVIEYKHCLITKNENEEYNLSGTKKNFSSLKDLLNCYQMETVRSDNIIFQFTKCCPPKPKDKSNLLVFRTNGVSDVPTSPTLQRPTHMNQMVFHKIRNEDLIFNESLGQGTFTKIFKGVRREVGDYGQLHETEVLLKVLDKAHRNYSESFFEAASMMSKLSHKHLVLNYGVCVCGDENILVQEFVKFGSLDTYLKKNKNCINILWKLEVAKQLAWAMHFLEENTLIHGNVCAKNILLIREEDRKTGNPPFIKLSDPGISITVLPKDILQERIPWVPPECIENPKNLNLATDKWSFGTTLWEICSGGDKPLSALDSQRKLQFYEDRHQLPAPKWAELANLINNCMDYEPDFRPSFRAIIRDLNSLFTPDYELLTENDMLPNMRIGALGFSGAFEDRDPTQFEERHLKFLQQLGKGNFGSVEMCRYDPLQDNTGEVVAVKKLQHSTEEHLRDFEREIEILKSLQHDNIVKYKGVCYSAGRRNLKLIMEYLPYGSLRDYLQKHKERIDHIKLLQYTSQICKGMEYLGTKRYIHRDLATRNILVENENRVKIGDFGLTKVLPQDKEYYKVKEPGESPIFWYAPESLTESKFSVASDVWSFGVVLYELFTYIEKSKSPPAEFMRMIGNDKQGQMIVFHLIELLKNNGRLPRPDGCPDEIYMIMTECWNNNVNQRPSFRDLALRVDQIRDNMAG
Chain of Non-receptor tyrosine-protein kinase TYK2 (Homo sapiens) (P29597 whole entry): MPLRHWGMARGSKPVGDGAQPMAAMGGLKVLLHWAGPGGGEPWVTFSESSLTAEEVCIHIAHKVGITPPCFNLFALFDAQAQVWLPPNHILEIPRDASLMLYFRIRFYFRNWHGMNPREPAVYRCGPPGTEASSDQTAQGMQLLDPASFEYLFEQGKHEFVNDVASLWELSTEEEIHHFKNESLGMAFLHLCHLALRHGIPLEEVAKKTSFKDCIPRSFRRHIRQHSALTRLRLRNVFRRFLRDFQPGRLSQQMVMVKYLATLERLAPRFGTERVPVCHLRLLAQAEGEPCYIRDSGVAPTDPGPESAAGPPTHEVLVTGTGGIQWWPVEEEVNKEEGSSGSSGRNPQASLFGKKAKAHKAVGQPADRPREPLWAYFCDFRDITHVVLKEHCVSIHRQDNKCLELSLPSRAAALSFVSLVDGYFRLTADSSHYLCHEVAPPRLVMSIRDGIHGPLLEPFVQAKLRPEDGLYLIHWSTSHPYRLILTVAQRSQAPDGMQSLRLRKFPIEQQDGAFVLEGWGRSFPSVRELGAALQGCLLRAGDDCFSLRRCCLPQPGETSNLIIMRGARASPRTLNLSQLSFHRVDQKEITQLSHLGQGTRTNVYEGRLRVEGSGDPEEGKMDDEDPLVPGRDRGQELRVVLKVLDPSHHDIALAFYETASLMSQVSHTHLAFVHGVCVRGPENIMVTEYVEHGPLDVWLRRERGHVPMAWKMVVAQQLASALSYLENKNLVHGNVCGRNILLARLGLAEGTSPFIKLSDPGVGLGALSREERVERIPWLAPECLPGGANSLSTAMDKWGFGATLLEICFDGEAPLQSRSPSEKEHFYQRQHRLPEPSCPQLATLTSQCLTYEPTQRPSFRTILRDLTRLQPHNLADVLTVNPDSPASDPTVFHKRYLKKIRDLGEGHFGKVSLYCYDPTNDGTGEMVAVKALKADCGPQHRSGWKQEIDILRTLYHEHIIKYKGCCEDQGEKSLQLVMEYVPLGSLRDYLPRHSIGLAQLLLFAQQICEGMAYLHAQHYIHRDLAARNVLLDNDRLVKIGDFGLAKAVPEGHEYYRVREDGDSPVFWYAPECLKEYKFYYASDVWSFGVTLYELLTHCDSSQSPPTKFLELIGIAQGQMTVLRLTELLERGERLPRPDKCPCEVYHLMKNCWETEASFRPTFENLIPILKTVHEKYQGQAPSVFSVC

bioavailability [1]: 65%
half-life [2]: 36 min
Tmax [3]: 24 min
AUCt (Rattus norvegicus [4]): 2400 ng·h/mL
Cmax [5]: 1300 ng/mL
AUC (Rattus norvegicus [6]): 1900 ng·h/mL
AUC (Rattus norvegicus [7]): 2400 ng·h/mL
MRT [8]: 96 min
AUCt (Rattus norvegicus [9]): 1800 ng·h/mL
MRT [10]: 42 min
half-life [11]: 66 min
SMILES: CN(c1ncnc2[nH]ccc12)[C@H]1CN(C(=O)CC#N)CC12CC2.Cl

inhibition [12]: 6%
inhibition at 1 µM [13]: 10%
SMILES: N#CCC(=O)NC1CN(c2ncnc3[nH]ccc23)CC12CC2 (stereo not given)

inhibition [14]: 90%
Ratio IC50 (Homo sapiens): 48
inhibition [19]: 90%
inhibition [20]: 90%
SMILES: CN(c1ncnc2[nH]ccc12)[C@H]1CN(C(=O)CC#N)CC12CC2
Activity (Mus musculus [15]): Dose-dependent effect
Activity (Mus musculus [16]): Dose-dependent effect
Activity (Rattus norvegicus [17]): Active
Activity (Mus musculus [18]): Dose-dependent effect
Activity (Mus musculus [21]): Dose-dependent effect
Activity (Mus musculus [22]): Dose-dependent effect
Activity (Mus musculus [23]): Dose-dependent effect
Activity (Mus musculus [24]): Dose-dependent effect
